# Assay results reported in ChEMBL document CHEMBL4373640, “Synthesis and antitumor activity of aza-brazilan derivatives containing imidazolium salt pharmacophores” (Medchemcomm, 2019).
# pIC50: −log10 of the molar value.
# Columns and labels:
# [1] = Cell cycle arrest in human SMMC-7221 cells assessed as accumulation at sub-G1 phase at 2 uM after 24 hrs by propidium iodide/RNase A staining based FACSCalibur flow cytometry analysis (reference value: 4.03 +/- 0.47 %); type: functional
# [2] = Induction of apoptosis in human SMMC-7221 cells assessed as viable cells at 1 uM after 48 hrs by AnnexinV-FITC/propidium iodide staining based FACSCalibur flow cytometry analysis (reference value: 89.8 %); type: functional; settings: SMMC-7221, 48 h, read-out: Activity
# [3] = Cell cycle arrest in human SMMC-7221 cells assessed as accumulation at G2/M phase at 1 uM after 24 hrs by propidium iodide/RNase A staining based FACSCalibur flow cytometry analysis (reference value: 8.21 +/- 0.38 %); type: functional
# [4] = Cell cycle arrest in human SMMC-7221 cells assessed as accumulation at sub-G1 phase at 1 uM after 24 hrs by propidium iodide/RNase A staining based FACSCalibur flow cytometry analysis (reference value: 4.03 +/- 0.47 %); type: functional
# [5] = Cell cycle arrest in human SMMC-7221 cells assessed as accumulation at sub-G1 phase at 4 uM after 24 hrs by propidium iodide/RNase A staining based FACSCalibur flow cytometry analysis (reference value: 4.03 +/- 0.47 %); type: functional
# BEAS-2B = experiment: Cytotoxicity against human BEAS2B cells assessed as reduction in cell viability after 48 hrs by MTS assay; type: cell-based
# In short: (§1)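 Cells (5 × 10^3 per well) were plated 12 h before treatment, then exposed continuously to compound for 48 h. MTS was added, with 1–4 h incubation at 37 °C and OD read at 490 nm. IC50 is the concentration cutting OD by 50% versus untreated cells, taken from dose–response curves. Values are the mean of three independent determinations.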
# [6] = Induction of apoptosis in human SMMC-7221 cells assessed as early apoptotic cells at 1 uM after 48 hrs by AnnexinV-FITC/propidium iodide staining based FACSCalibur flow cytometry analysis (reference value: 0.106 %); type: functional
# [7] = Induction of apoptosis in human SMMC-7221 cells assessed as necrotic cells at 8 uM after 48 hrs by AnnexinV-FITC/propidium iodide staining based FACSCalibur flow cytometry analysis (reference value: 2.34 %); type: functional
# [8] = Induction of apoptosis in human SMMC-7221 cells assessed as early apoptotic cells at 0.5 uM after 48 hrs by AnnexinV-FITC/propidium iodide staining based FACSCalibur flow cytometry analysis (reference value: 0.106 %); type: functional
# NCM460 = experiment: Cytotoxicity against human NCM460 cells assessed as reduction in cell viability after 48 hrs by MTS assay; type: cell-based; settings: NCM460, 48 h; in short: as §1
structure (smiles),measurement,setting,value
COc1cccc2c1N(CCCn1c[n+](Cc3ccc(C)cc3)c3cc(C)c(C)cc31)C[C@@H]1Cc3ccc(Br)cc3[C@H]21.[Br-],Activity,[1],1.21%
same,viability at 1 µM,[2],79.2%
same,Activity,[3],7.64%
same,Activity,[4],1.32%
same,Activity,[5],18.65%
same,pIC50,BEAS-2B,5.68
same,Activity,[6],0.529%
same,Activity,[7],13.3%
same,Activity,[8],0.314%
same,pIC50,NCM460,5.71
